Measurements pooled from the literature.
Each line is one published result; the experiments were not run side by side.
Target: Ephrin type-A receptor 2 (EPHA2, Homo sapiens, UniProt P29317)

| SMILES | assay | conditions | quantity | result |
| --- | --- | --- | --- | --- |
| COc1ncccc1-c1cnn2ccc(N3CCN(C(=O)OC(C)C)CC3)nc12 | binding, competition with immobilised ligand | 1 µM | remaining binding | 79% |
| Cn1cncc1[C@@](O)(COc1ccc(C#N)cc1-c1ccc(OC(F)(F)F)cc1)c1ccc(C#N)cc1 | cell-free assay, competition with immobilised ligand | 1 µM | remaining binding | 89% |
| Cn1cc(-c2cc(F)cc(N3CCn4c(cc5c4CCCC5)C3=O)c2CO)cc(Nc2ccc(N3CCN(C4COC4)CC3)cn2)c1=O | enzyme activity, inhibitor | 0.1 µM | inhibition | -1% |
| COc1cc(Nc2ncc(F)c(Nc3ccc4c(n3)NC(=O)C(C)(C)O4)n2)cc(OC)c1OC | binding, competition with immobilised ligand | 10 µM | inhibition | 90% |
| O=c1[nH]c2ccccc2n1C1CCN(Cc2ccc(-c3[nH]c4cc5ncnc5cc4nc3-c3ccccc3)cc2)CC1 | cell-free assay | 0.5 µM | remaining signal | 103% |
| Cc1nn(C)cc1-c1nc2c(N3CCN(Cc4ccc(Cl)cc4)CC3)c(Cl)cnc2[nH]1 | binding, competition with immobilised ligand | 1 µM | remaining binding | 100% |
| CC(C)(C)c1cc(C=C(C#N)C#N)cc(Br)c1O | enzyme activity, inhibitor | 0.5 µM | remaining activity | 105% |
| N#CC1(c2ccccn2)CCN(Cc2cc(C(=O)O)c(=O)n3ccccc23)CC1 | cell-free assay, competition with immobilised ligand | 1 µM | remaining binding | 83% |
| Cn1cc(-c2cccc(N3CCc4c(sc5c4CC(C)(C)C5)C3=O)c2CO)cc(Nc2ccncn2)c1=O | enzyme activity, inhibitor | 1 µM | inhibition | 16% |
| Nc1ncc(-c2nc(N3CCOCC3)nc(N3CCOCC3)n2)c(C(F)F)n1 | cell-free assay, competition with immobilised ligand | 10 µM | remaining binding | 94% |
